Values belong to the compound of their own block, whether it stands above or below them. Active and inactive are the calls of the source. *1 amine or outer side, *2 acyl side, *3 side chain or, on linkers, in order; H or OH if unused. Where a SMILES comes first, the peptide text is derived from it. Bridges are numbered along the chain shown (N, C = ends). Triazole bridges read from a SMILES are 1,4-linked. [ ]: non-standard residue; d: D form. The star is where a group is joined. RhodamineB = CCN(CC)c1ccc2c(-c3ccccc3C(=O)*)c3ccc(=[N+](CC)CC)cc-3oc2c1; Lys(N3) = [N-]=[N+]=NCCCC[C@H](N)C(=O)O; X1 = O=C([C@H](Cc1c[nH]nn1)N[*:1])[*:2]; NMeGABA = CN(CCCC(=O)[*:2])[*:1]; Pra = C#CC[C@H](N)C(=O)O
Tests used:
[1] = molecular target: T1, 72 kDa type IV collagenase (Homo sapiens, UniProt P08253); assay: Binding affinity to N-terminal (His6)-MBP tagged full-length human proMMP2 expressed in Escherichia coli BL21(DE3) RIL assessed as reduction in Rhod-cy(WPHPY binding incubated for 30 mins by fluorescence polarization assay
In short: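 Competitive fluorescence polarization in PBS. Recombinant tag-free full-length proMMP2 (TEV-cleaved after nickel purification, then ion-exchange and size exclusion) and Rhod-cy(WPHPY) each held at 100 nM, with unlabeled ligand titrated. Read as FP. Triplicate individually prepared samples averaged, reported as mean ± SD. Each experiment repeated at least three times on different days.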

[2] = molecular target: T1, 72 kDa type IV collagenase; assay: Binding affinity to […] expressed in Escherichia coli BL21(DE3) RIL incubated for 30 mins by fluorescence polarization assay
[3] = molecular target: T1, 72 kDa type IV collagenase; assay: Inhibition of proMMP2 activation in human WM115 cells assessed as reduction in MMP2 activity at 0.1 nM to 1 uM incubated for 24 hrs using enzyme-specific fluorogenic substrate by fluorescence based assay; format: cell-based
In short: (§1)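 WM115 cells grown to 80% confluency, then cultured 24 h in serum-free medium containing compound (no-compound control). Medium concentrated and BCA-normalized. 10 μg protein in TNC buffer (pH 7.5) with MMP2- or MMP9-specific fluorogenic substrate (3 μM), incubated 20 min at 37 °C, fluorescence read at Ex 325/Em 393 nm. Triplicates, three repeats.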

[4] = molecular target: T1, 72 kDa type IV collagenase; assay: Binding affinity to catalytic domain of proMMP2 in human WM115 cells assessed as reduction in TIMP2-mediated inhibition of MMP2 enzyme activity at 0.1 nM to 1 uM incubated for 5 mins using MMP2-specific fluorogenic substrate by fluorescence based assay; format: cell-based
In short: (§2)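 WM115 serum-free 24 h conditioned medium, concentrated and normalized by BCA. 10 μg protein in TNC buffer (50 mM Tris, 0.15 M NaCl, 10 mM CaCl2, pH 7.5) with compound in PBS, equilibrated 5 min at 37 °C. MMP2-specific fluorogenic substrate (3 μM) added, 20 min at 37 °C, read at Ex 325/Em 393 nm. For the TIMP2 condition, recombinant TIMP2 (10 μL of 1 μg/μL) added to all mixtures. Triplicates, three repeats.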

[5] = molecular target: T1, 72 kDa type IV collagenase; assay: Inhibition of proMMP2 activation in human WM115 cells assessed as reduction in MMP2 protein expression incubated for 24 hrs by Western blot analysis; format: cell-based
In short: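 WM115 cells treated 24 h in serum-free medium with compound (PBS control). Conditioned medium immunoblotted for MMP2 with HRP secondary and chemiluminescent detection. Three independent blots, each with medium from a fresh cell batch.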

[6] = system: Matrix metalloproteinase-2 (Homo sapiens); assay: Inhibition of proMMP2 activation in human WM115 cells assessed as decrease in cell invasion at 1 nM to 1 uM incubated for 24 hrs by transwell cell invasion assay
[7] = system: Matrix metalloproteinase-2 (Homo sapiens); assay: Inhibition of proMMP2 activation in human WM115 cells assessed as decrease in cell numbers in wound region at 1 nM to 1 uM incubated for 24 hrs by wound-healing scratch assay
[8] = molecular target: Matrix metalloproteinase-9 (Homo sapiens) (UniProt P14780); assay: Inhibition of proMMP9 activation in human WM115 cells assessed as reduction in MMP9 activity at 0.1 nM to 1 uM incubated for 24 hrs using enzyme-specific fluorogenic substrate by fluorescence based assay; format: cell-based; in short: as §1
[9] = molecular target: T1, 72 kDa type IV collagenase; assay: Binding affinity to hemopexin domain of proMMP2 in human WM115 cells assessed as inhibition of TIMP2-MMP2 interaction using surface immobilized recombinant TIMP incubated for 1 hr by ELISA based competitive binding assay; format: cell-based
In short: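 His-tagged recombinant TIMP2 (9 pmol/well) captured on Ni-coated wells, blocked with His6 peptide. WM115 serum-free 24 h conditioned medium, concentrated (10 kDa cutoff), mixed with compound in PBS (PBS control) and incubated 1 h at room temperature with shaking. Bound MMP2 detected with anti-MMP2 rabbit mAb, HRP secondary and chemiluminescence. Triplicates averaged, experiment repeated three times.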

[10] = molecular target: T1, 72 kDa type IV collagenase; assay: Binding affinity to of proMMP2 in human WM115 cells assessed as reduction in cell membrane association of proMMP at 10 nM incubated for 15 hrs by immunofluorescence based confocal microscopy
In short: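 WM115 cells in full medium exposed to 10 nM for 15 h, fixed in 4% paraformaldehyde without permeabilization and blocked in 5% goat serum. Stained overnight at 4 °C with anti-MMP2 (1:500), then Alexa Fluor 594 anti-rabbit (1:2000). Confocal imaging; single-cell intensity quantified over thirty cells per image. Three repeats.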

[11] = molecular target: T1, 72 kDa type IV collagenase; assay: Inhibition of proMMP2 activation in human WM115 cells assessed as reduction in MMP2 activity at 0.1 nM to 1 uM incubated for 24 hrs by gelatin zymography; format: cell-based
In short: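 WM115 cells (600k per well) seeded 8 h in full medium, then 24 h at 37 °C in serum-free medium with compound. Medium concentrated and normalized to 10 μg/mL protein. Run on 7.5% gelatin gel, washed in Triton X-100 buffer, incubated 20 h at 37 °C in CaCl2/ZnCl2 buffer, then Coomassie stained. Three independent experiments.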

[12] = molecular target: T1, 72 kDa type IV collagenase; assay: Inhibition of MMP2 in human WM115 cells at 0.1 nM to 1 uM incubated for 5 mins using MMP2-specific fluorogenic substrate by fluorescence based assay; format: cell-based; in short: as §2

Chain of Matrix metalloproteinase-9 (Homo sapiens) (P14780 whole entry, the tested form may be a part): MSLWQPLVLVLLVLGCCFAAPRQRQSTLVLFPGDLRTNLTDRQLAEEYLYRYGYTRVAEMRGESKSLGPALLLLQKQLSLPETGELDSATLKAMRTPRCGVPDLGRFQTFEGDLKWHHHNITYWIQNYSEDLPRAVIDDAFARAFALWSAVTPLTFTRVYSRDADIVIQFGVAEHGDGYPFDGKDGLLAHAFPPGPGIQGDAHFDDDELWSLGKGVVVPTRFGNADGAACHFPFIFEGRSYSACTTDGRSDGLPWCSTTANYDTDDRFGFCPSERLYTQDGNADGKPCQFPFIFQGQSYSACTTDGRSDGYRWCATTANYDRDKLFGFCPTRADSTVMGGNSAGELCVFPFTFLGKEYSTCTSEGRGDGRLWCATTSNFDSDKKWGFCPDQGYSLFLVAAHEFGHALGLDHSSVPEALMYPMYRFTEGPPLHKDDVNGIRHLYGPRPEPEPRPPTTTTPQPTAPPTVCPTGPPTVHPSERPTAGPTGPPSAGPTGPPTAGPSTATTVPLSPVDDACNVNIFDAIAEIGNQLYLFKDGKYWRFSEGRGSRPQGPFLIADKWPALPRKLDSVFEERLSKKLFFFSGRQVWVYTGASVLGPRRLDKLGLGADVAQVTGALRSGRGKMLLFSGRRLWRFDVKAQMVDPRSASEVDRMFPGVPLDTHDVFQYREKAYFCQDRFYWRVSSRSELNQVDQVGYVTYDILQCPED
T1 sequence (P08253 whole entry): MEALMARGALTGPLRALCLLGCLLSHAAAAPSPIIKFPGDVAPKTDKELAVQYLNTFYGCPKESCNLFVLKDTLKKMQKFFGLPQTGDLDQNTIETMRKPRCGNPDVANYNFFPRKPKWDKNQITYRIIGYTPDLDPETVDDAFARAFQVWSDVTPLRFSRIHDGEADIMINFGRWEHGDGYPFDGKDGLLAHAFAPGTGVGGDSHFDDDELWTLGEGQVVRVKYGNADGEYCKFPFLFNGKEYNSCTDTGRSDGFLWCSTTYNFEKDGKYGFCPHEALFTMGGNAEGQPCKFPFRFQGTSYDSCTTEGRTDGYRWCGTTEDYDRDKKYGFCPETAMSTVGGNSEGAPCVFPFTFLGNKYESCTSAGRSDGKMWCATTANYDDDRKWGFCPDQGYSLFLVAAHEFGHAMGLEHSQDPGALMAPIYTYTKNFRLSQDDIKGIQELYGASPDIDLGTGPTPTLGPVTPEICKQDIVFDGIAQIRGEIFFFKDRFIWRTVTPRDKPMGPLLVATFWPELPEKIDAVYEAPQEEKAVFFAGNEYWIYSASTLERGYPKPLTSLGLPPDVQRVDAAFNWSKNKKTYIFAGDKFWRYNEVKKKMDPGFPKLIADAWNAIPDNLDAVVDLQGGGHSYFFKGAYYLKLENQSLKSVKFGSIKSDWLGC

Compound: CCN(CC)c1ccc2c(-c3ccccc3C(=O)N(C)CCCC(=O)N[C@H]3Cc4cn(nn4)CCCC[C@@H](C(N)=O)NC(=O)[C@H](Cc4ccc(O)cc4)NC(=O)[C@@H]4CCCN4C(=O)[C@H](Cc4c[nH]cn4)NC(=O)[C@@H]4CCCN4C(=O)[C@H](Cc4c[nH]c5ccccc45)NC3=O)c3ccc(=[N+](CC)CC)cc-3oc2c1 (RhodamineB-[NMeGABA][Pra]WPHPY[Lys(N3)]-NH2; triazole 2-8)
- Activity [1]: Active
- Kd [2]: 280 nM

- Activity [1]: Active
Compound: C[C@@H]1NC(=O)[C@H](Cc2c[nH]c3ccccc23)NC(=O)[C@@H](N)Cc2cn(nn2)CCCC[C@@H](C(N)=O)NC(=O)[C@H](Cc2ccc(O)cc2)NC(=O)[C@@H]2CCCN2C(=O)[C@H](Cc2c[nH]cn2)NC1=O (H-[Pra]WAHPY[Lys(N3)]-NH2; triazole 1-7)

- Activity [1]: Active
Compound: C[C@@H]1NC(=O)[C@@H]2CCCN2C(=O)[C@H](Cc2c[nH]cn2)NC(=O)[C@@H]2CCCN2C(=O)[C@H](Cc2c[nH]c3ccccc23)NC(=O)[C@@H](N)Cc2cn(nn2)CCCC[C@@H](C(N)=O)NC1=O (H-[Pra]WPHPA[Lys(N3)]-NH2; triazole 1-7)

- inhibition [3]: inactive
Compound: NCCCC[C@H](NC(=O)[C@H](Cc1ccc(O)cc1)NC(=O)[C@@H]1CCCN1C(=O)[C@H](Cc1c[nH]cn1)NC(=O)[C@@H]1CCCN1C(=O)[C@H](Cc1c[nH]c2ccccc12)NC(=O)[C@@H](N)Cc1c[nH]nn1)C(N)=O (H-[X1]WPHPYK-NH2)

- Activity [1]: Active
Compound: C[C@@H]1NC(=O)[C@@H]2CCCN2C(=O)[C@H](Cc2c[nH]c3ccccc23)NC(=O)[C@@H](N)Cc2cn(nn2)CCCC[C@@H](C(N)=O)NC(=O)[C@H](Cc2ccc(O)cc2)NC(=O)[C@@H]2CCCN2C1=O (H-[Pra]WPAPY[Lys(N3)]-NH2; triazole 1-7)

- Activity [1]: Active
Compound: C[C@@H]1NC(=O)[C@@H](N)Cc2cn(nn2)CCCC[C@@H](C(N)=O)NC(=O)[C@H](Cc2ccc(O)cc2)NC(=O)[C@@H]2CCCN2C(=O)[C@H](Cc2c[nH]cn2)NC(=O)[C@@H]2CCCN2C1=O (H-[Pra]APHPY[Lys(N3)]-NH2; triazole 1-7)

- Activity [1]: Active
Compound: C[C@@H]1NC(=O)[C@H](Cc2c[nH]cn2)NC(=O)[C@@H]2CCCN2C(=O)[C@H](Cc2c[nH]c3ccccc23)NC(=O)[C@@H](N)Cc2cn(nn2)CCCC[C@@H](C(N)=O)NC(=O)[C@H](Cc2ccc(O)cc2)NC1=O (H-[Pra]WPHAY[Lys(N3)]-NH2; triazole 1-7)

- Activity [4]: inactive
- inhibition [3]: Active
- inhibition [5]: Dose-dependent effect
- inhibition [6]: Active
- inhibition [7]: Active
- inhibition [8]: inactive
- Activity [9]: Active
- Activity [10]: Active
- inhibition [11]: Dose-dependent effect
- inhibition [12]: inactive
Compound: NC(=O)[C@@H]1CCCCn2cc(nn2)C[C@H](N)C(=O)N[C@@H](Cc2c[nH]c3ccccc23)C(=O)N2CCC[C@H]2C(=O)N[C@@H](Cc2c[nH]cn2)C(=O)N2CCC[C@H]2C(=O)N[C@@H](Cc2ccc(O)cc2)C(=O)N1 (H-[Pra]WPHPY[Lys(N3)]-NH2; triazole 1-7)
